According to ChEMBL document CHEMBL1138216, “Design and synthesis of novel derivatives of the muscarinic agonist tetra(ethylene glycol)(3-methoxy-1,2,5-thiadiazol-4-yl) [3-(1-methyl-1,2,5,6-tetrahydropyrid-3-yl)-1,2,5-thiadiazol-4-yl] ether (CDD-0304): effects of structural modifications on the binding and activity at muscarinic receptor …” (J Med Chem, 2006):
Calls of active or inactive are those of the source. The rule behind the calls is not given here.

Tests used:
[1] = tested on: Rattus norvegicus; assay: Antipsychotic activity in Sprague-Dawley rat assessed as ability to reverse apomorphine effect on prepulse inhibition of the startle response at 1 mg/kg, sc; type: functional, organism-based; parameters: dose 1 mg/kg
In short: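 Male Sprague-Dawley rats, 250-300 g, habituated a day before. Drug in water or saline sc (1 mL/kg) 25 min, apomorphine 1.0 mg/kg 5 min pre-test; muscarinic agonists 0.1-3 mg/kg. Session of 15 each pulse-alone (120 dB, 100 ms) and pulse preceded 200 ms by 20 ms prepulse 12 dB above 70 dB background; 12 rats/group; %PPI calculated.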

[2] = target: T1, Muscarinic acetylcholine receptor M3 (Homo sapiens, UniProt P20309); assay: Inhibition of [3H](R)-QNB binding to human M3 receptor expressed in A9 L cells; type: cell-based, A9L
Target sequence in this assay (P20309 whole entry): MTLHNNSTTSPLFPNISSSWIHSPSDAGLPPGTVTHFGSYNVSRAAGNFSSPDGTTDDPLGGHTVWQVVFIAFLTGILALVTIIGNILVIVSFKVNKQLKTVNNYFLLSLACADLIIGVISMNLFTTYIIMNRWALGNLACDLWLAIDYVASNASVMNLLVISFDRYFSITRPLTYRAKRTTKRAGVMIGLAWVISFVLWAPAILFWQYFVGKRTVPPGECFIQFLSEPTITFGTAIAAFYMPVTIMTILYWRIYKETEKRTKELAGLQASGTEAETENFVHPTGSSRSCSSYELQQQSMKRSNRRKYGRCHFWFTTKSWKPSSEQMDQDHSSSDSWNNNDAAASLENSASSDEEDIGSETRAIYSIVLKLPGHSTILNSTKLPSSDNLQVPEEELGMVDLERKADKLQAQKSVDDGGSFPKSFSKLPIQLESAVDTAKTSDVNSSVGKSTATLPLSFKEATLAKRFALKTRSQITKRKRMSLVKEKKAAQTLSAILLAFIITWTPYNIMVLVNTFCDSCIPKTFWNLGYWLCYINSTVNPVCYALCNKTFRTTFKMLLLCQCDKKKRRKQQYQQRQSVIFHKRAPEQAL

[3] = target: T2, Muscarinic acetylcholine receptor M4 (Homo sapiens) (UniProt P08173); assay: Activity at human M4 receptor assessed as inhibition of forskolin-stimulated cAMP accumulation at 1 mM relative to carbachol; type: functional
T2 sequence (whole entry): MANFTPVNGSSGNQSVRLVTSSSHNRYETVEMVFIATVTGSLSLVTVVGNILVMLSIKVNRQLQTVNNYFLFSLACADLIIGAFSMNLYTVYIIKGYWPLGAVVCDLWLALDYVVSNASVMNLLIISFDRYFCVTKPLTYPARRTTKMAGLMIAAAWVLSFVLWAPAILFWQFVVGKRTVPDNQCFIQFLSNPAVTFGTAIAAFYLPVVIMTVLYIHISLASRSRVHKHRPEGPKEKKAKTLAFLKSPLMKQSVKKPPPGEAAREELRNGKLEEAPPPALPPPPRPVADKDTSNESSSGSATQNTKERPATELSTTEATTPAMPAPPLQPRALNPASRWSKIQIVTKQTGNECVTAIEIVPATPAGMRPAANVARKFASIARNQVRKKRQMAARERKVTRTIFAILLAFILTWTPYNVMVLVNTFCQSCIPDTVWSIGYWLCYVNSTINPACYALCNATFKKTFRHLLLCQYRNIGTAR

[4] = target: T3, Muscarinic acetylcholine receptor M1 (Homo sapiens, UniProt P11229); assay: Inhibition of [3H](R)-QNB binding to human M1 receptor expressed in A9 L cells; type: cell-based, A9L
T3 sequence (P11229 whole entry): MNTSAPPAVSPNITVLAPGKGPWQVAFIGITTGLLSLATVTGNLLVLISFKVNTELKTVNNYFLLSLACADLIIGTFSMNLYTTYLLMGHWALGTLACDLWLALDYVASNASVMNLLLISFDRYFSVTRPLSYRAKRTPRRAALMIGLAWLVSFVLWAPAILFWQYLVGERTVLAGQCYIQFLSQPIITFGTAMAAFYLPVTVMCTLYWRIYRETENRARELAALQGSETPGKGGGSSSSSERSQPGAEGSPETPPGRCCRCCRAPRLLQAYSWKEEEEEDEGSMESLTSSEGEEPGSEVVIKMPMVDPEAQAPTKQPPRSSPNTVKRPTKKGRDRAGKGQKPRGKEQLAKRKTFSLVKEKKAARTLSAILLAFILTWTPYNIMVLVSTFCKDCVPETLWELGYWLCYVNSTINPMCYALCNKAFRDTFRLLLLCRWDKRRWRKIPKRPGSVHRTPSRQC

[5] = target: T4, Muscarinic acetylcholine receptor M4 (Homo sapiens, UniProt P08173); assay: Inhibition of [3H](R)-QNB binding to human M4 receptor expressed in A9 L cells; type: cell-based, A9L
T4 sequence (P08173 whole entry): T2 sequence (whole entry)
In short: (§1)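 Membranes from A9 L cells expressing the receptor; 0.1 nM [3H]-(R)-QNB with 14 concentrations of test ligand (0.01 nM to 3 mM) in 25 mM sodium phosphate pH 7.4, 5 mM MgCl2, 2 h room temperature; nonspecific binding with 1000-fold excess unlabeled (R)-QNB.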

[6] = target: T5, Muscarinic acetylcholine receptor M5 (Homo sapiens, UniProt P08912); assay: Inhibition of [3H](R)-QNB binding to human M5 receptor expressed in A9 L cells; type: cell-based, A9L; in short: as §1
T5 sequence (P08912 whole entry): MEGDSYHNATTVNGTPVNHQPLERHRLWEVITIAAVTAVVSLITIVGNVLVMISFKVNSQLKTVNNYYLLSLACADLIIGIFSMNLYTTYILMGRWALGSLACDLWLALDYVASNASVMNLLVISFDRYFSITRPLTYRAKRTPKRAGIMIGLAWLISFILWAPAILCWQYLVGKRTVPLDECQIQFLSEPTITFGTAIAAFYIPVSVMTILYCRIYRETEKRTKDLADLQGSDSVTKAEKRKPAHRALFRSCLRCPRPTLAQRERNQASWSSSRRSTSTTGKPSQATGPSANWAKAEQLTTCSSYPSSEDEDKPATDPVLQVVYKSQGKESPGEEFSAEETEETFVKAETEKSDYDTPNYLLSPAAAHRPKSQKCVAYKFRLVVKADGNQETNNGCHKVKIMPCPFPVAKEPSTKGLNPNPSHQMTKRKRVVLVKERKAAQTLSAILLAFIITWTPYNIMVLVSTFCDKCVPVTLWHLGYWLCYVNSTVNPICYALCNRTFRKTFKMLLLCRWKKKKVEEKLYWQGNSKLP

[7] = target: T1, Muscarinic acetylcholine receptor M3; assay: Agonist activity at human M3 receptor expressed in A9 L cells assessed as stimulation of phosphoinositide hydrolysis relative to carbachol; type: functional, cell-based; details: L929
In short: (§2)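 A9 L cells stably expressing the receptor, seeded 24 h, labelled overnight with 10 µCi/mL [3H]inositol in inositol-free DMEM; ligands in HBSS with 10 mM LiCl, 20 mM HEPES, 37 °C, 1 h; formic acid extraction, inositol phosphates counted by SPA beads.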
Target sequence in this assay (P20309 whole entry, looked up): as the sequence (P20309 whole entry) above

[8] = target: T6, Muscarinic acetylcholine receptor M1 (Homo sapiens) (UniProt P11229); assay: Agonist activity at human M1 receptor expressed in A9 L cells assessed as stimulation of phosphoinositide hydrolysis relative to carbachol; type: functional, cell-based; details: L929; in short: as §2
T6 sequence (whole entry): T3 sequence (P11229 whole entry)

[9] = target: T7, Muscarinic acetylcholine receptor M2 (Homo sapiens) (UniProt P08172); assay: Activity at human M2 receptor assessed as inhibition of forskolin-stimulated cAMP accumulation at 1 mM relative to carbachol; type: functional
T7 sequence (whole entry): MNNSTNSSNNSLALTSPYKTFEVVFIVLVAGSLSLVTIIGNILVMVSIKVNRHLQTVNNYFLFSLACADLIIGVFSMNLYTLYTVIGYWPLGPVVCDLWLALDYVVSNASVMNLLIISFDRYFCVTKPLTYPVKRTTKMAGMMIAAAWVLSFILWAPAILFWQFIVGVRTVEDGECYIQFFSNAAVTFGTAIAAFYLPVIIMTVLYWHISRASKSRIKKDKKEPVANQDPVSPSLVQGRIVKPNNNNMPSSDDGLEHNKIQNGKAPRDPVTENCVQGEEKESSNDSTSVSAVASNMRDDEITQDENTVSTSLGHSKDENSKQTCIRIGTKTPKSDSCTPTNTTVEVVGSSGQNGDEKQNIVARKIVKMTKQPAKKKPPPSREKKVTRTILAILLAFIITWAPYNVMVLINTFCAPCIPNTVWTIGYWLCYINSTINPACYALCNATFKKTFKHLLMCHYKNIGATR

[10] = target: T3, Muscarinic acetylcholine receptor M1; assay: Agonist activity at human M1 receptor expressed in A9 L cells assessed as stimulation of phosphoinositide hydrolysis; type: functional, cell-based, L929
[11] = target: T8, Muscarinic acetylcholine receptor M2 (Homo sapiens, UniProt P08172); assay: Inhibition of [3H](R)-QNB binding to human M2 receptor expressed in A9 L cells; type: cell-based, A9L; in short: as §1
T8 sequence (P08172 whole entry): T7 sequence (whole entry)

[12] = target: T9, Muscarinic acetylcholine receptor M5 (Homo sapiens) (UniProt P08912); assay: Agonist activity at human M5 receptor expressed in A9 L cells assessed as stimulation of phosphoinositide hydrolysis relative to carbachol; type: functional, cell-based; details: L929; in short: as §2
T9 sequence (whole entry): T5 sequence (P08912 whole entry)

[13] = target: T7, Muscarinic acetylcholine receptor M2 (Homo sapiens); assay: Activity at human M2 receptor assessed as inhibition of forskolin-stimulated cAMP accumulation relative to carbachol; type: functional
[14] = target: T9, Muscarinic acetylcholine receptor M5 (Homo sapiens); assay: Agonist activity at human M5 receptor expressed in A9 L cells assessed as stimulation of phosphoinositide hydrolysis at 100 uM relative to carbachol; type: functional, cell-based; details: L929
[15] = target: T2, Muscarinic acetylcholine receptor M4 (Homo sapiens); assay: Activity at human M4 receptor assessed as inhibition of forskolin-stimulated cAMP accumulation relative to carbachol; type: functional
[16] = target: T8, Muscarinic acetylcholine receptor M2; assay: Activity at human M2 receptor assessed as inhibition of forskolin-stimulated cAMP accumulation; type: functional
[17] = target: T4, Muscarinic acetylcholine receptor M4; assay: Activity at human M4 receptor assessed as inhibition of forskolin-stimulated cAMP accumulation; type: functional
[18] = target: T1, Muscarinic acetylcholine receptor M3; assay: Antagonist activity at human M3 receptor assessed as inhibition of carbachol […]; details: read-out: pA2 (converted)
Target sequence in this assay (P20309 whole entry): as the sequence (P20309 whole entry) above

Row | Compound | Activity [1] | Ki [2] [nM] | Imax [3] [%] | Ki [4] [nM] | Ki [5] [nM] | Ki [6] [nM] | Activity [7] | Smax [8] [%] | Imax [9] [%] | EC50 [10] [nM] | Ki [11] [nM] | Smax [12] [%] | Imax [13] | Smax [14] [%] | Imax [15] [%] | IC50 [16] [nM] | IC50 [17] [nM] | Activity [12] | Kb [18] [nM]
1 | O=C(CCCN1CCC(O)(c2ccc(Cl)cc2)CC1)c1ccc(F)cc1 | Active | – | – | – | – | – | – | – | – | – | – | – | – | – | – | – | – | – | –
2 | COc1nsnc1OCCCOCCCOCCCOc1nsnc1C1=CCCN(C)C1 | – | 200 | 260 | 100 | 158 | 100 | inactive | 21 | 130 | 3160 | 158 | 0.6 | – | – | – | – | – | – | –
3 | CN1CCN(C2=Nc3cc(Cl)ccc3Nc3ccccc32)CC1 | Active | – | – | – | – | – | – | – | – | – | – | – | – | – | – | – | – | – | –
4 | COc1nsnc1OCCOCCOCCOc1nsnc1C1=CCCN(C)C1 | – | 251 | – | 316 | 79.4 | 631 | inactive | 13 | – | 794 | 39.8 | – | 110% | 1.3 | 100 | 3160 | 7940 | – | –
5 | Clc1ccc2c(c1)N=C(N1CCNCC1)c1ccccc1N2 | inactive | – | – | – | – | – | – | – | – | – | – | – | – | – | – | – | – | – | –
6 | COc1nsnc1OCCOCCOc1nsnc1C1=CCCN(C)C1 | – | 50.1 | – | 794 | 63.1 | 251 | inactive | 11 | – | 1000 | 39.8 | – | 77% | 0.83 | 47 | 79.4 | 7940 | – | –
7 | COc1nsc(OCCCOCCCOCCCOc2nsnc2C2=CCCN(C)C2)n1 | – | 200 | – | 63.1 | 158 | 251 | inactive | 27 | – | 501 | 63.1 | – | inactive | – | 130 | – | 6310 | inactive | –
8 | CN1CCC=C(c2nsnc2OCCOCCOCCOCCO)C1 | – | 316 | – | 1000 | 794 | 3980 | inactive | 7.9 | – | 794 | 316 | 7.4 | 86% | – | 110 | 7.94 | 25100 | – | –
9 | COc1nsnc1OCCOCCOCCOCCOCCOc1nsnc1C1=CCCN(C)C1 | – | 1580 | – | 398 | 12.6 | 100 | inactive | 28 | – | 251 | 2.51 | – | 98% | 0.95 | 37 | 398 | 398 | – | 63.1
